Measurements taken from ChEMBL document CHEMBL2146413, “Mammalian multidrug resistance lipopentasaccharide inhibitors from Ipomoea alba seeds” (J Nat Prod, 2012).
Values after ≈ are worked out from the molar mass of the structure shown.

What was measured:
MCF7 [1] = assay: Cytotoxicity against drug-sensitive human MCF7 cells after 72 hrs by SRB assay; format: functional, cell-based; conditions: MCF7, 72 h
Outline: (§1)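 Log-phase cells in RPMI 1640 + 10% FBS, 37 °C, 5% CO2, exposed in triplicate to 0.2−25 μg/mL test sample for 72 h. Growth read by sulforhodamine B. IC50 = concentration giving 50% inhibition of control growth, taken from a semilog plot of concentration against % growth inhibition. Vinblastine served as positive control. Resistant line MCF-7/Vin was kept with or without 0.192 μg/mL vinblastine.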

MCF7 [2] = assay: Cytotoxicity against vinblastine-reasistant human MCF7 cells after 72 hrs by SRB assay; format: functional, cell-based; conditions: MCF7, 72 h; outline: as §1
MCF7 [3] = assay: Cytotoxicity against vinblastine-sensitive human MCF7 cells after 72 hrs by SRB assay; format: functional, cell-based; conditions: MCF7, 72 h; outline: as §1
MDR [4] = assay: Inhibition of MDR in vinblastine-resistant human MCF7 cells assessed as decrease in vinblastine IC50 at 25 ug/mL after 72 hrs by SRB assay; format: cell-based
Outline: (§2)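 Vinblastine (0.00064−10 μg/mL) was given with or without glycolipid at 25 or 5 μg/mL for 72 h at 37 °C, 5% CO2, then read by SRB assay. Vinblastine IC50 came from a semilog plot. Reversal fold = IC50 of vinblastine alone / IC50 with glycolipid. Reserpine 5 μg/mL served as positive control. Values are mean ± SD of three independent experiments.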

MDR [5] = assay: Inhibition of MDR in vinblastine-sensitive human MCF7 cells assessed as decrease in vinblastine IC50 at 25 ug/mL after 72 hrs by SRB assay; format: cell-based; outline: as §2
MDR [6] = assay: Inhibition of MDR in drug-sensitive human MCF7 cells assessed as decrease in vinblastine IC50 at 25 ug/mL after 72 hrs by SRB assay; format: cell-based; outline: as §2
MDR [7] = assay: Inhibition of MDR in vinblastine-resistant human MCF7 cells assessed as decrease in vinblastine IC50 at 5 ug/mL after 72 hrs by SRB assay; format: cell-based; outline: as §2
MDR [8] = assay: Inhibition of MDR in vinblastine-sensitive human MCF7 cells assessed as decrease in vinblastine IC50 at 5 ug/mL after 72 hrs by SRB assay; format: cell-based; outline: as §2
MDR [9] = assay: Inhibition of MDR in drug-sensitive human MCF7 cells assessed as decrease in vinblastine IC50 at 5 ug/mL after 72 hrs by SRB assay; format: cell-based; outline: as §2

`CC[C@]1(O)C[C@@H]2CN(CCc3c([nH]c4ccccc34)[C@@](C(=O)OC)(c3cc4c(cc3OC)N(C)[C@H]3[C@@](O)(C(=O)OC)[C@H](OC(C)=O)[C@]5(CC)C=CCN6CC[C@]43[C@@H]65)C2)C1` [VINBLASTINE] showed an IC50 (MCF7 [1]) of 0.047 µg/mL (≈ 0.058 µM) and an IC50 (MCF7 [2]) of 1.37 µg/mL (≈ 1.69 µM).

`C/C=C(\C)C(=O)O[C@H]1[C@H](O[C@H]2[C@@H]3O[C@H]4[C@H](O[C@@H](CCCCC)CCCCCCCCCC(=O)O[C@H]2[C@H](O)[C@@H](CO[C@@H]2O[C@H](C)[C@@H](O)[C@H](OC(=O)/C(C)=C/C)[C@H]2O[C@@H]2O[C@@H](C)[C@H](O)[C@@H](O)[C@H]2O)O3)O[C@H](C)[C@@H](O)[C@@H]4O)O[C@@H](C)[C@H](O)[C@H]1O` [ALBINOSIDE III] showed an IC50 (MCF7 [3]) greater than 20 µg/mL, an IC50 (MCF7 [1]) greater than 20 µg/mL and an IC50 (MCF7 [2]) greater than 20 µg/mL. For the same compound, the fold change (FC) (MDR [4]) was greater than 2140, the fold change (FC) (MDR [5]) was greater than 1690 and the fold change (FC) (MDR [6]) was greater than 73.4.

For `C/C=C(\C)C(=O)O[C@H]1[C@@H]2O[C@H]3[C@H](O[C@@H](CCC)CCCCCCCCCC(=O)O[C@@H]4[C@@H](O)[C@H](C)O[C@@H](O[C@@H]5[C@@H](O[C@@H]6O[C@@H](C)[C@H](O)[C@@H](O)[C@H]6O)[C@H](O[C@H]([C@H]1O)[C@H](C)O2)O[C@H](C)[C@H]5OC(=O)/C(C)=C/C)[C@@H]4O)O[C@H](C)[C@@H](O)[C@@H]3O` [ALBINOSIDE II], the IC50 (MCF7 [3]) was greater than 20 µg/mL, the IC50 (MCF7 [1]) was greater than 20 µg/mL and the IC50 (MCF7 [2]) was greater than 20 µg/mL. The fold change (FC) (MDR [4]) was 2.6, the fold change (FC) (MDR [5]) was 1.3 and the fold change (FC) (MDR [6]) was 1.9.

`CCC[C@H]1CCCCCCCCCC(=O)O[C@H]2[C@H](O[C@H]3[C@H](OC[C@H]4O[C@@H](O[C@H]5[C@H](O1)O[C@H](C)[C@@H](O)[C@@H]5O)[C@H](O[C@@H]1O[C@@H](C)[C@H](OC(C)=O)[C@@H](O)[C@H]1O)[C@@H](O)[C@@H]4O)O[C@H](C)[C@@H](O)[C@@H]3O)O[C@@H](C)[C@H](OC(=O)[C@H](C)[C@@H](C)O)[C@H]2O` [ALBINOSIDE I] gave an IC50 (MCF7 [3]) greater than 20 µg/mL, an IC50 (MCF7 [1]) greater than 20 µg/mL and an IC50 (MCF7 [2]) greater than 20 µg/mL. For the same compound, the fold change (FC) (MDR [4]) was 3.1, the fold change (FC) (MDR [5]) was 4.2 and the fold change (FC) (MDR [6]) was 2.1.

`COC(=O)[C@H]1[C@H]2C[C@@H]3c4[nH]c5cc(OC)ccc5c4CCN3C[C@H]2C[C@@H](OC(=O)c2cc(OC)c(OC)c(OC)c2)[C@@H]1OC` was tested, and the fold change (FC) (MDR [7]) was 4.4, the fold change (FC) (MDR [8]) was 29.2 and the fold change (FC) (MDR [9]) was 15.7.
